ChEMBL document CHEMBL4024783, “Alkylated Piperazines and Piperazine-Azole Hybrids as Antifungal Agents” (J Med Chem, 2018)
Values after ≈ are worked out from the molar mass of the structure shown. Active and inactive are the calls of the source. The rule behind the calls is not given here.

Experiments:
A549 = assay: Cytotoxicity against human A549 cells up to 15.5 ug/mL after 24 hrs by resazurin-based fluorescence assay; type: cell-based; settings: a549, 24 h
In short: (§1)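 Cells grown in DMEM with 10% FBS at 37 °C, 5% CO2, and seeded at 10000 (HEK-293) or 3000 (BEAS-2B, A549) per well. After 16 h, exposed 24 h to 0.13–31 µg/mL final in medium with 0.1–0.4% DMSO. Resazurin added for 6–10 h; fluorescence read at 560/590 nm and survival normalized to DMSO control after background subtraction. Triton X-100 12.5% v/v positive control; duplicate.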

BEAS-2B = assay: Cytotoxicity against human BEAS2B cells at 7.8 ug/mL after 24 hrs by resazurin-based fluorescence assay; type: cell-based; in short: as §1
Candida albicans [1] = assay: Antifungal activity against Candida albicans ATCC 64124 after 48 hrs by broth dilution method; type: functional; settings: Candida albicans, ATCC 64124, 48 h
In short: (§2)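 CLSI M27-A3 broth microdilution with minor modifications. Overnight YPD culture grown at 35 °C, 200 rpm, adjusted to OD600 0.12, diluted in RPMI 1640 buffered to pH 7.0 with 0.165 M MOPS to a final 1–2 × 10^3 CFU/mL. Test compounds at 0.015–31.3 µg/mL, 48 h at 35 °C, DMSO <1.25%. […] Triplicate.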

HEK293 = assay: Cytotoxicity against HEK293 cells at 7.8 ug/mL after 24 hrs by resazurin-based fluorescence assay; type: cell-based; settings: human, hek293, 24 h; in short: as §1
Candida parapsilosis [2] = assay: Antifungal activity against Candida parapsilosis ATCC 22019 after 48 hrs by broth dilution method; type: functional; settings: Lodderomyces parapsilosis, ATCC 22019, 48 h
Candida albicans [3] = assay: Antifungal activity against itraconazole and fluconazole susceptible Candida albicans ATCC MYA-2310 after 48 hrs by broth dilution method; type: functional; settings: Candida albicans, ATCC MYA-2310, 48 h
Candida albicans [4] = assay: Antifungal activity against itraconazole and fluconazole resistant Candida albicans ATCC 90819 after 48 hrs by broth dilution method; type: functional; settings: Candida albicans, ATCC 90819, 48 h; in short: as §2
Candida albicans [5] = assay: Antifungal activity against Candida albicans ATCC 10231 after 48 hrs by broth dilution method; type: functional; settings: ATCC 10231, 48 h
Candida albicans [6] = assay: Antifungal activity against itraconazole and fluconazole resistant Candida albicans ATCC MYA-1237 after 48 hrs by broth dilution method; type: functional; settings: Candida albicans, ATCC MYA-1237, 48 h; in short: as §2
Pichia kudriavzevii = assay: Antifungal activity against Candida krusei ATCC 6258 after 48 hrs by broth dilution method; type: functional; settings: Pichia kudriavzevii, ATCC 6258, 48 h
In short: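 Yeasts tested per CLSI M27-A3 with minor changes. An overnight YPD culture (35 °C, 200 rpm) was adjusted to OD600 0.12 and diluted in MOPS-buffered RPMI 1640 (pH 7.0) to a final 1–2 × 10^3 CFU/mL. Compounds 0.015–31.3 µg/mL, DMSO <1.25%.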

Candida albicans [7] = assay: Antifungal activity against itraconazole and fluconazole susceptible Candida albicans ATCC MYA-2876 after 48 hrs by broth dilution method; type: functional; settings: Candida albicans, ATCC MYA-2876, 48 h
Candida albicans [8] = assay: Antifungal activity against itraconazole and fluconazole resistant Candida albicans ATCC MYA-1003 after 48 hrs by broth dilution method; type: functional; settings: Candida albicans, ATCC MYA-1003, 48 h; in short: as §2
Nakaseomyces glabratus [9] = assay: Antifungal activity against Candida glabrata ATCC 2001 after 48 hrs by broth dilution method; type: functional, CBS 138; settings: Nakaseomyces glabratus, CBS 138, 48 h
Aspergillus flavus = assay: Antifungal activity against Aspergillus flavus ATCC MYA-3631 after 48 hrs by broth dilution method; type: functional; settings: ATCC MYA-3631, 48 h
Aspergillus nidulans [10] = assay: Antifungal activity against Aspergillus nidulans ATCC 38163 after 48 hrs by broth dilution method; type: functional; settings: Aspergillus nidulans, ATCC 38163, 48 h
In short: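 A. nidulans run per CLSI M38-A2. PDA spores were filtered through glass wool and counted by hemocytometer. Test range 0.03–31.3 µg/mL in MOPS-buffered RPMI 1640 (pH 7.0), final 5 × 10^5 CFU/mL.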

Aspergillus terreus = assay: Antifungal activity against Aspergillus terreus ATCC MYA-3633 after 48 hrs by broth dilution method; type: functional; settings: Aspergillus terreus, ATCC MYA-3633, 48 h
In short: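 Molds tested per CLSI M38-A2. Spores were harvested from sporulating PDA cultures by filtering through glass wool and counted on a hemocytometer. Serial dilutions (0.03–31.3 µg/mL) were made in RPMI 1640 buffered to pH 7.0 with 0.165 M MOPS, final inoculum 5 × 10^5 CFU/mL.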

Candida albicans [11] = assay: Ratio of MIC80 for voriconazole resistant Candida albicans ATCC 64124 sessile cells to MIC for voriconazole resistant Candida albicans ATCC 64124; type: functional
[12] = Solubility of the compound in DMSO; type: physicochemical
Candida parapsilosis [13] = assay: Fungistatic activity against Candida parapsilosis ATCC 22019 up to 8 times MIC incubated for 24 hrs by time kill assay; type: functional
In short: (§3)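 Overnight YPD cultures were diluted in RPMI 1640 to OD600 0.12–0.13; initial inoculum 1–4 × 10^5 CFU/mL. […] Shaken at 200 rpm, 35 °C, for 24 h, sampling at 0, 3, 6, 9, 12 and 24 h. Serial dilutions were plated on PDA and CFU counted; detection limit 100 CFU/mL; duplicate.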

Nakaseomyces glabratus [14] = assay: Fungicidal activity against Candida glabrata ATCC 2001 at 4 times MIC incubated for 24 hrs by time kill assay; type: functional; settings: CBS 138; in short: as §3
[15] = Cytotoxicity against HEK293 cells assessed as cell survival at 7.8 ug/mL after 24 hrs by resazurin-based fluorescence assay; settings: human, read-out: Survival
In short: (§4)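 Cells were grown in DMEM with 10% FBS and 1% Pen/Strep at 37 °C, 5% CO2. HEK-293 was seeded at 10000 cells/well; A549 and BEAS-2B at 3000 cells/well. After 16 h, cells were exposed for 24 h to final 0.13–31 µg/mL in 0.1–0.4% DMSO, then given resazurin for 6–10 h. Read at ex 560/em 590. […] Run in duplicate.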

Aspergillus nidulans [16] = assay: Antifungal activity against Aspergillus nidulans ATCC 38163 after 48 hrs in the presence of 10% FBS by broth dilution method; type: functional; settings: ATCC 38163, 48 h
Candida albicans [17] = assay: Antifungal activity against Candida albicans ATCC 10231 after 48 hrs in the presence of 10% FBS by broth dilution method; type: functional; settings: ATCC 10231, 48 h
Candida parapsilosis [18] = assay: Antifungal activity against Candida parapsilosis ATCC 22019 after 48 hrs in the presence of 10% FBS by broth dilution method; type: functional; settings: Lodderomyces parapsilosis, ATCC 22019, 48 h
[19] = Cytotoxicity against human A549 cells assessed as cell survival at 7.8 ug/mL after 24 hrs by resazurin-based fluorescence assay; settings: read-out: Survival; in short: as §4
Candida albicans [20] = assay: Antibiofilm activity against voriconazole resistant Candida albicans ATCC 64124 sessile cells incubated for 24 hrs by XTT reduction assay; type: functional; settings: ATCC 64124, 24 h
In short: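 Strain B grown overnight in YPD broth at 35 °C, diluted to OD600 0.1 (~10^6 CFU/mL), then grown statically for 24 h at 37 °C to form biofilm. Washed with PBS, then drug in RPMI 1640 at 0.12–62.5 µg/mL for 24 h at 37 °C. Read-out: XTT 0.5 mg/mL with menadione 1 µM, 2 h, A490. SMIC50/SMIC80 are 50%/80% decreases versus drug-free biofilm. Duplicate.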

[21] = Aqueous solubility of the compound; type: physicochemical; settings: buffer
[22] = Cytotoxicity against human BEAS2B cells assessed as cell survival at 7.8 ug/mL after 24 hrs by resazurin-based fluorescence assay; settings: BEAS-2B cells, read-out: Survival; in short: as §4

CCCCCCCCN1CCN(CC(O)(Cn2cncn2)c2ccc(F)cc2F)CC1 (configuration not stated)
Activity (A549): Non-Toxic
Activity (BEAS-2B): Toxic
MIC (Candida albicans [1]): 71.9 µM (≈ 31.3 µg/mL)
Activity (HEK293): Toxic
MIC (Candida parapsilosis [2]): 0.1 µM (≈ 0.0436 µg/mL)
MIC (Candida albicans [3]): > 71.9 µM
MIC (Candida albicans [4]): 35.8 µM (≈ 15.6 µg/mL)
MIC (Candida albicans [5]): 9 µM (≈ 3.92 µg/mL)
MIC (Candida albicans [6]): 71.9 µM (≈ 31.3 µg/mL)
MIC (Pichia kudriavzevii): 17.9 µM (≈ 7.8 µg/mL)
MIC (Candida albicans [7]): 71.9 µM (≈ 31.3 µg/mL)
MIC (Candida albicans [8]): 2.2 to 71.9 µM (≈ 0.958 to 31.3 µg/mL)
MIC (Nakaseomyces glabratus [9]): 35.8 µM (≈ 15.6 µg/mL)
MIC (Aspergillus flavus): 4.5 µM (≈ 1.96 µg/mL)
MIC (Aspergillus nidulans [10]): 9 µM (≈ 3.92 µg/mL)
MIC (Aspergillus terreus): 9 µM (≈ 3.92 µg/mL)

CCCCCCCCCCCCN1CCN(CC(O)(Cn2cncn2)c2ccc(F)cc2F)CC1 (configuration not stated)
MIC (Candida albicans [1]): 15.9 µM (≈ 7.82 µg/mL)
Ratio (Candida albicans [11]): 1 - 2
solubility [12]: Soluble
MIC (Candida parapsilosis [2]): 0.03 µM (≈ 0.0148 µg/mL)
Activity (Candida parapsilosis [13]): Active
MIC (Candida albicans [3]): 15.9 µM (≈ 7.82 µg/mL)
Activity (Nakaseomyces glabratus [14]): Active
viability at 24 h, 7.8 ug/mL [15]: < 40%
MIC (Aspergillus nidulans [16]): 3.9 µg/mL
MIC (Candida albicans [4]): 7.9 µM (≈ 3.88 µg/mL)
MIC (Candida albicans [17]): 1.95 µg/mL
MIC (Candida albicans [5]): 3.9 µM (≈ 1.92 µg/mL)
MIC (Candida parapsilosis [18]): 0.06 µg/mL
MIC (Candida albicans [6]): 15.9 µM (≈ 7.82 µg/mL)
viability at 24 h, 7.8 ug/mL [19]: < 40%
MIC (Pichia kudriavzevii): 0.98 µM (≈ 0.482 µg/mL)
MIC (Candida albicans [7]): 7.9 µM (≈ 3.88 µg/mL)
MIC50 (Candida albicans [20]): 7.8 µg/mL (≈ 15.9 µM)
MIC80 (Candida albicans [20]): 15.6 µg/mL (≈ 31.7 µM)
MIC (Candida albicans [8]): 31.7 µM (≈ 15.6 µg/mL)
MIC (Nakaseomyces glabratus [9]): 2 µM (≈ 0.983 µg/mL)
solubility [21]: Soluble
MIC (Aspergillus flavus): 3.9 µM (≈ 1.92 µg/mL)
MIC (Aspergillus nidulans [10]): 7.9 µM (≈ 3.88 µg/mL)
viability at 24 h, 7.8 ug/mL [22]: < 40%
MIC (Aspergillus terreus): 7.9 µM (≈ 3.88 µg/mL)
